High-throughput results: PubChem, Broad Institute
IDH1 mut inh: inhibitors of human IDH1 R132H; IDH1 R132H reductase, diaphorase/resazurin fluorescence, 60 min; inhibition, % at 10 µM; hit rate 0.18% among 70,000; AID 624101; in the data active = inhibition above about 34%; inconclusive = no clear call, values can overlap the other calls; inactive = below about 11%;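 note: 0% = DMSO and 100% = no enzyme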
Target sequence (O75874 whole entry R132H): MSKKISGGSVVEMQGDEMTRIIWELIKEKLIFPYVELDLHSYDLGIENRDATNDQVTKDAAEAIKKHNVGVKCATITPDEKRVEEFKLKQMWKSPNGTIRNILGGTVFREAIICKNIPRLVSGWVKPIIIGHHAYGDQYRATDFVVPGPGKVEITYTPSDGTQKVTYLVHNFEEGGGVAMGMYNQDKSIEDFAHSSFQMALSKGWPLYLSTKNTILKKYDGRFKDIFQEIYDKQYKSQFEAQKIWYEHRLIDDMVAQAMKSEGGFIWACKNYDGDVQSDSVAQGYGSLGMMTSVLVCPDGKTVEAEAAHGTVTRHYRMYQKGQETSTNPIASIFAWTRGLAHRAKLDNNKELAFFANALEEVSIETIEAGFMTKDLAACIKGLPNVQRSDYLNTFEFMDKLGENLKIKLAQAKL
T cruzi growth-1: blocks T. cruzi growth in NIH3T3 culture; T. cruzi beta-gal in NIH3T3, GalScreen luminescence, 90 h; inhibition, % at 8.34 µM; hit rate 5.9% among 77,000; AID 624255;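 active = mean inhibition above about 93%, with at least 55% of replicates each passing it, limit read from the data, passing the limit was not always enough; inconclusive = only one of those two conditions holds; inactive = neither condition holds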
KDM4C inh: KDM4C (human) demethylase inhibition | Q9H3R0 | inhibition, % at 12.5 µM | hit rate 0.15% among 96,000 | AID 720574 | GST-KDM4C 2-372, H3K9me3 peptide, LANCE TR-FRET;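 active = mean replicate inhibition above about 25%, with at least 55% of replicates also reaching it, limit read from the data, passing the limit was not always enough; inconclusive = only one of those two conditions met; inactive = neither condition met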
Target sequence (Q9H3R0 2-372 limits assumed): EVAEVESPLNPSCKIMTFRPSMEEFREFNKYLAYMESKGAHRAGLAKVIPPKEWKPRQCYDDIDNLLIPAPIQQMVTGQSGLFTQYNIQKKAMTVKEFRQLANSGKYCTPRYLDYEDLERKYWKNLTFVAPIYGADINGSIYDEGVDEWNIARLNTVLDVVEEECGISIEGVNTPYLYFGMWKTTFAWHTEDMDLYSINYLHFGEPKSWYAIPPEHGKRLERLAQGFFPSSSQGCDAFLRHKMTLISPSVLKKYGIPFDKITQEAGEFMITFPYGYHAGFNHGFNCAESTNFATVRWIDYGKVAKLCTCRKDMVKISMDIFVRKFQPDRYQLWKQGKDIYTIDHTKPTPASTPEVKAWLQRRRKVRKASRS
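Material: GST-tagged GASC-1 (JMJD2C) catalytic fragment, aa 2-372. Input: enzyme final amount 10 nM. Medium: HEPES buffer, pH 7.5, plus ascorbate. Reagent: H3K9me3 peptide substrate, Fe(II), 2-oxoglutarate. Doses: single dose. Times: reaction 30 min RT, detection step 1 h RT. Measured by: LANCE TR-FRET. Evaluation: Fall in 671/618 emission ratio as inhibition.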
T cruzi growth-2: Trypanosoma cruzi proliferation inhibition; AID 651739; T. cruzi beta-gal in NIH3T3, GalScreen luminescence, 90 h; hit rate 72% among 5,600; shares compounds with T cruzi growth-1; inhibition, % at 8.35 µM;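 active = mean replicate inhibition above about 95% and at least 55% of replicates individually reaching it, limit read from the data; inconclusive = only one of the two criteria is met; inactive = neither criterion is met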
T cruzi growth-3: inhibitors of T. cruzi proliferation. AID 651740. T. cruzi beta-gal in NIH3T3, GalScreen luminescence, 90 h. shares compounds with T cruzi growth-1. inhibition, % at 2.09 µM. hit rate 21% among 5,600;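 active = mean inhibition above about 95%, with at least 55% of replicates also reaching it, limit read from the data; inconclusive = meets just one of the two conditions; inactive = meets neither condition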;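 note: plate controls were neutral control median for no effect and positive control median for full effect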
3T3 cytotox: kills mouse NIH/3T3 fibroblasts; NIH/3T3 viability, CellTiter-Glo ATP luminescence, 90 h; hit rate 14% among 5,600; shares compounds with T cruzi growth-1; cytotoxicity (signal decrease), % at 8.35 µM;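 active = mean signal decrease across replicates above about 35% based on untreated-well scatter, with enough replicates individually passing, limit read from the data; inconclusive = no rule stated though some were filed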;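 note: 0% = median of neutral control wells and 100% = median of positive control wells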
NIH3T3 tox 2: NIH/3T3 (mouse) viability loss | shares compounds with T cruzi growth-1 | NIH/3T3 viability, CellTiter-Glo ATP luminescence, 90 h | inhibition, % at 24.9 µM | hit rate 56% among 5,600;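 active = mean loss of cell viability signal at or above a set limit, and enough replicates individually reaching it; inconclusive = meets only the mean limit or only the replicate share; inactive = meets neither condition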;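 note: 0% = median of neutral control wells and 100% = median of positive control wells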
The depositor's hits bear a star; ? = inconclusive; / = no result shown. The sample as a whole holds a higher share of hits than the screen did.

SMILES | IDH1 mut inh | T cruzi growth-1 | KDM4C inh | T cruzi growth-2 | T cruzi growth-3 | 3T3 cytotox | NIH3T3 tox 2
COc1cccc(C#Cc2ccc3c(c2)O[C@@H](CN(C)C(C)=O)[C@H](C)CN([C@@H](C)CO)S3(=O)=O)c1 | 0 | ? | 0 | 107* | 30 | ? | 35*
COc1ccccc1-c1ccc([C@@H]2[C@H](C#N)N(C(=O)CN(C)C)[C@H]2CO)cc1 | / | 53 | 4 | / | / | / | /
O=C(C[C@@H]1C[C@@H]2c3cc(NC(=O)Nc4ccccc4F)ccc3O[C@@H]2[C@@H](CO)O1)NCc1ccc(Oc2ccccc2)cc1 | 0 | 15 | 1 | / | / | / | /
Cc1noc(C)c1S(=O)(=O)Nc1ccc2c(c1)C(=O)N([C@@H](C)CO)C[C@@H](C)[C@H](CN(C)Cc1ccc3c(c1)OCO3)OCCCC[C@H](C)O2 | / | 61 | 0 | / | / | / | /
Cc1ccc(S(=O)(=O)Nc2ccc3c(c2)C(=O)N([C@@H](C)CO)C[C@H](C)[C@@H](CN(C)C(=O)Nc2ccc(C(F)(F)F)cc2)OCCCC[C@@H](C)O3)cc1 | 3 | 91 | 2 | / | / | / | /
Cc1cccc(OCC(=O)Nc2cccc(-c3nc4ccccc4s3)c2)c1C | 0 | / | / | / | / | / | /
C[C@H]1CCCCO[C@H](CN(C)S(=O)(=O)c2ccccc2)[C@@H](C)CN([C@@H](C)CO)C(=O)c2cc(NS(=O)(=O)c3ccc(Cl)cc3)ccc2O1 | / | 114* | -4 | 103* | 94 | -12 | -7
CCC(=O)N1CC2(C1)CN(S(C)(=O)=O)[C@@H](CO)c1c2c2ccc(OC)cc2n1C | / | / | 0 | / | / | / | /
C[C@@H]1CN([C@@H](C)CO)C(=O)c2cc(NC(=O)C3CCCCC3)ccc2O[C@@H](C)CCCCO[C@H]1CN(C)Cc1ccc(C(=O)O)cc1 | 5 | 6 | 0 | / | / | / | /
C[C@H](CO)N1C[C@H](C)[C@H](CN(C)C(=O)CCC(F)(F)F)OCCCC[C@H](C)Oc2ccc(NS(=O)(=O)c3ccc(Cl)cc3)cc2C1=O | / | 103* | 0 | 109* | 57 | -5 | 7
C[C@@H]1CCCCO[C@@H](CN(C)C(=O)Nc2ccc(C(F)(F)F)cc2)[C@H](C)CN([C@@H](C)CO)C(=O)c2cc(NC(=O)NC3CCCCC3)ccc2O1 | -1 | ? | 10 | 101* | 84 | 3 | -6
C[C@H]1CN([C@@H](C)CO)S(=O)(=O)c2ccc(C#Cc3ccncc3)cc2O[C@@H]1CN(C)S(=O)(=O)c1ccc(F)cc1 | 0 | 98 | -2 | / | / | / | /
O=S(=O)(c1ccccc1F)N1CCCCN2[C@H](CO)[C@H](c3ccc(-c4cccnc4)cc3)[C@H]2C1 | / | ? | 0 | 91 | 12 | 8 | ?
COc1ccccc1-c1ccc2c(c1)O[C@@H](CN(C)S(=O)(=O)c1ccc(F)cc1)[C@@H](C)CN([C@@H](C)CO)S2(=O)=O | 0 | 103* | -1 | 109* | 90 | 50* | 45*
O=C(Nc1cc(C(F)(F)F)ccc1N1CCc2ccccc2C1)c1ccccc1 | -1 | / | / | / | / | / | /
COc1ccc(NC(=O)C(C)Oc2ccccc2)c([N+](=O)[O-])c1 (stereo unspecified) | 0 | / | / | / | / | / | /
N#Cc1cccc(-c2ccc([C@H]3[C@@H](CO)N4CCCCN(C(=O)Nc5cccc(F)c5)C[C@H]34)cc2)c1 | / | 81 | -2 | / | / | / | /
C[C@@H]1CN([C@H](C)CO)C(=O)c2cc(C#Cc3ccccn3)cnc2O[C@H]1CN(C)Cc1ccncc1 | / | 107* | 2 | 104* | 39 | -14 | 2
COc1ccc(S(=O)(=O)Nc2ccc3c(c2)C(=O)N([C@@H](C)CO)C[C@H](C)[C@@H](CN(C)C(=O)Nc2ccc(C(F)(F)F)cc2)OCCCC[C@@H](C)O3)cc1 | 0 | 88 | -1 | / | / | / | /
N#C[C@H]1[C@@H](c2ccc(/C=C/c3ccccc3)cc2)[C@@H](CO)N1C(=O)C1CCCC1 | / | ? | -1 | 95* | 50 | 23 | 27*
N#C[C@H]1[C@H](c2ccc(C#Cc3ccccc3F)cc2)[C@@H](CO)N1C(=O)C1CC1 | / | 102* | -2 | 100* | 100* | 12 | 3
CCCNC(=O)N(C)C[C@@H]1Oc2ncc(/C=C/c3ccccc3)cc2C(=O)N([C@@H](C)CO)C[C@H]1C | -5 | 103* | -1 | 98* | 36 | -4 | 4
O=C(CN1CCN(S(=O)(=O)c2cccc([N+](=O)[O-])c2)CC1)Nc1ccc(F)cc1 | 0 | / | / | / | / | / | /
COc1ccccc1-c1ccc2c(c1)[C@H]1[C@H](CCN1C(=O)C1CC1)[C@H](CO)N2 | / | 88 | 1 | / | / | / | /
CCS(=O)(=O)N1CCCCN2[C@H](C1)[C@@H](c1ccc(-c3ccccc3C)cc1)[C@@H]2CO | / | 74 | -3 | / | / | / | /
SMILES | IDH1 mut inh | T cruzi growth-1 | KDM4C inh | T cruzi growth-2 | T cruzi growth-3 | 3T3 cytotox | NIH3T3 tox 2
CO[C@H]1CN(C)C(=O)c2ccc(NC(=O)C3CC3)cc2OC[C@H](C)N(C(=O)c2cccnc2)C[C@@H]1C | 0 | 112* | 1 | -186 | 22 | -7 | -17
C[C@H](CO)N1C[C@H](C)[C@@H](CN(C)Cc2ccncc2)Oc2cc(C#C[C@@H](C)O)ccc2S1(=O)=O | / | 75 | 4 | / | / | / | /
C[C@H](CO)N1C[C@H](C)[C@H](CN(C)C(=O)NC2CCCCC2)OCCCC[C@H](C)Oc2ccc(N(C)C)cc2C1=O | / | 111* | 10 | 52 | 20 | -19 | -37
CO[C@H]1CN(C)C(=O)c2cc(NS(=O)(=O)c3ccc(C)cc3)ccc2OC[C@H](C)N(C(=O)NC(C)C)C[C@@H]1C | -1 | -317 | 0 | / | / | / | /
C/C=C/c1ccc2c(c1)O[C@@H](CN(C)Cc1cncnc1)[C@H](C)CN([C@H](C)CO)S2(=O)=O | 0 | / | 1 | / | / | / | /
CC12CCCCC1(O)N(O)C(C(=O)c1ccccc1)=N2 (stereo unspecified) | 0 | / | / | / | / | / | /
COc1ccc(S(=O)(=O)N(C)C[C@H]2OCCCC[C@H](C)Oc3ccc(NS(=O)(=O)c4ccc(C)cc4)cc3C(=O)N([C@H](C)CO)C[C@@H]2C)cc1 | -1 | ? | -1 | 110* | 66 | 1 | -31
C[C@H]1CN([C@@H](C)CO)C(=O)CCCn2cc(nn2)CO[C@@H]1CN(C)C(=O)c1ccc(N2CCN(C)CC2)cc1 | 0 | -20 | 9 | / | / | / | /
CC(Oc1ccc(Cl)cc1Cl)C(=O)Nc1cc(-c2nc3ccccc3o2)ccc1Cl (stereo unspecified) | 0 | / | / | / | / | / | /
C[C@H](CO)N1C[C@H](C)[C@H](CN(C)C(=O)NC2CCCC2)Oc2cc(C#Cc3ccc(F)cc3)ccc2S1(=O)=O | / | 104* | 2 | 95* | 116* | -5 | 61*
COC(=O)c1ccccc1NC(=O)c1ccc(NC(=O)CSc2ccccc2)cc1 | 0 | / | / | / | / | / | /
CN(C)C(=O)c1ccc(-c2ccc([C@H]3[C@H](CO)N4CCCCN(C(=O)C5CCC5)C[C@@H]34)cc2)cc1 | / | 100* | / | 95* | 90 | 7 | 42*
Cc1cc(C)c(NS(=O)(=O)c2ccc(NC(=O)c3nc4nc(C)cc(C(F)F)n4n3)cc2)c(C)c1 | 0 | / | / | / | / | / | /
COc1ccc(Cl)cc1C(=O)N(Cc1nc(-c2ccc(C)cc2)no1)C(C)C | 0 | / | / | / | / | / | /
Cc1noc(C)c1NC(=O)Nc1ccc2c(c1)C(=O)N(C)[C@@H]1CC[C@H](CC(=O)N[C@@H]3CCN(Cc4ccccc4)C3)O[C@@H]1CO2 | / | 27 | 2 | / | / | / | /
Cc1noc(C)c1NC(=O)N(C)C[C@H]1Oc2ccc(NS(=O)(=O)c3cccs3)cc2CC(=O)N([C@@H](C)CO)C[C@H]1C | 0 | -15 | 0 | / | / | / | /
COc1ccc(NC(=O)NCc2ccc(C(=O)O)cc2)c(OC)c1 | 0 | / | / | / | / | / | /
OC[C@@H]1[C@H](c2ccc(-c3cccc(F)c3)cc2)[C@@H]2CN(CCC(F)(F)F)CCCCN12 | / | 91 | 0 | / | / | / | /
C[C@@H]1CN([C@@H](C)CO)S(=O)(=O)c2ccc(-c3ccncc3)cc2O[C@@H]1CN(C)Cc1cccnc1 | / | 68 | / | / | / | / | /
